Screens as filed in PubChem.
A selection: hits, their analogues and other compounds. The true share with any hit is near 1.7%.
STEP inh – STEP phosphatase inhibitors, primary screen, biochemical, fluorescence intensity, uHTS; Tyrosine-protein phosphatase non-receptor type 5 (Homo sapiens), P54829; recombinant STEP, OMFP fluorogenic substrate; inhibition, % at 20 µM; 360,000 compounds, 0.25% hits; AID 588621, 2011;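 active = inhibition at 20 µM, scaled per plate between control wells, above about 37%, limit read from the data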;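 note: 0% = DMSO with enzyme and substrate and 100% = substrate only without enzyme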
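System: STEP (striatal-enriched tyrosine phosphatase) enzyme, cell-free; medium: Bis-Tris pH 6.0 buffer with DTT, detergent; dosing: 20 µM, 1% DMSO; times: reaction 20 min, ambient temperature; detection: fluorescence, 480/540 nm; read-out basis: normalized % inhibition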
LMPTP block – LMPTP phosphatase inhibitors, primary screen, biochemical, fluorescence intensity, uHTS; 360,000 compounds, 0.22% hits; AID 651560, 2012; recombinant LMPTP-A, OMFP fluorogenic substrate; Low molecular weight phosphotyrosine protein phosphatase (Homo sapiens), P24666; inhibition, % at 20 µM;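 active = compounds that cut the enzyme signal by at least half of the control window in the single-dose screen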;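 note: plate controls were DMSO wells with enzyme plus substrate for no effect and substrate without enzyme for full effect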
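Test system: LMPTP-A phosphatase enzyme; input: 0.625 nM LMPTP-A final; reagent: OMFP substrate, 400 µM final; compound dosing: 20 µM single dose, 3% DMSO; incubation: 50 min dark incubation at room temperature; measured by: endpoint fluorescence intensity from OMFP dephosphorylation; measure: % inhibition relative to no-enzyme and uninhibited control wells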
Scp1 inh – Scp-1 phosphatase inhibitors, primary screen, biochemical, colorimetric, uHTS | Carboxy-terminal domain RNA polymerase II polypeptide A small phosphatase 1 (Homo … | 340,000 compounds, 0.88% hits | inhibition, % at 20 µM | Recombinant Scp1, phosphopeptide, malachite green phosphate absorbance | AID 493091, 2011;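 active = inhibition above about 50% at 20 µM, limit read from the data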;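 note: plate controls were DMSO wells with enzyme for no effect and wells lacking enzyme for full effect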
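Test system: SCP-1 phosphatase catalytic domain, residues 76-261 | Compound dosing: One concentration, 20 µM, with 1.0% DMSO | Schedule: 45 min room-temperature reaction, 5 min colour, 30 min stabiliser | Detection: Absorbance at 630 nm | Read-out basis: % inhibition of SCP-1 phosphate liberation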
DNMT1 inh – human DNMT1 methyltransferase inhibitors, primary screen, biochemical, molecular beacon, fluorescence, HinP1I cleavage, uHTS. inhibition (reported as % activation of signal), % at 10 µM. 360,000 compounds, 0.83% hits. DNA (cytosine-5)-methyltransferase 1 (Homo sapiens), P26358; in the data active = inhibition above about 50%
Target sequence (P26358 504-1616 limits assumed): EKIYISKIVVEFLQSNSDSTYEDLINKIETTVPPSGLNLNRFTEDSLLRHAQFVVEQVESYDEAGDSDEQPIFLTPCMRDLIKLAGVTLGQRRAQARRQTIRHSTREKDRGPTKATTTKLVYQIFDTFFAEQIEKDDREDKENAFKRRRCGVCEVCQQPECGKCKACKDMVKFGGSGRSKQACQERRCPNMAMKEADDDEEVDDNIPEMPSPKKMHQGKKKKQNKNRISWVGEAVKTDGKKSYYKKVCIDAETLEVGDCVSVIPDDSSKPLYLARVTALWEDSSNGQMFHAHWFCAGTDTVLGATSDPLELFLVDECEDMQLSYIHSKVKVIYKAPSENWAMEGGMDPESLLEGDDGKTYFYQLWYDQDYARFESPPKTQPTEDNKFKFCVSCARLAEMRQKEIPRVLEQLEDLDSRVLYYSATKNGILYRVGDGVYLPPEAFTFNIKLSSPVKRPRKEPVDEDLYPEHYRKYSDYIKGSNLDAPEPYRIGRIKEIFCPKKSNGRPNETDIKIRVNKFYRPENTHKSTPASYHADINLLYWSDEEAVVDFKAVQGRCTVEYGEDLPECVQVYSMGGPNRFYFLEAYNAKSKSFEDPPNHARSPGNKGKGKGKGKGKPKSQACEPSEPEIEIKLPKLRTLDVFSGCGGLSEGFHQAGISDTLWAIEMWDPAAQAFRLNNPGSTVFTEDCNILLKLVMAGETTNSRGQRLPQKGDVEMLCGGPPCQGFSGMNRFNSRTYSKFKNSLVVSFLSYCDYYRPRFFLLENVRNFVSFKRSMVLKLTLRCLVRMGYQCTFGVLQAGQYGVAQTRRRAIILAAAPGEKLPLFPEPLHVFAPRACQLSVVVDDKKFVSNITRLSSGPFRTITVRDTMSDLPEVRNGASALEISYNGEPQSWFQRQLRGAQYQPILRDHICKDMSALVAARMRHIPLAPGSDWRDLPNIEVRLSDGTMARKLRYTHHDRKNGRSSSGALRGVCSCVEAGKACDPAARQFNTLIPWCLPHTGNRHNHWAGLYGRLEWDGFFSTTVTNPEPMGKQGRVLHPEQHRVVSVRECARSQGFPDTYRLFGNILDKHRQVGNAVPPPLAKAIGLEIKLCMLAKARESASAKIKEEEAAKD
SUMO1 PPI mod – modulators of SUMO1 protein-protein interactions, primary screen, biochemical, uHTS; inhibition, % at 20 µM; 360,000 compounds, 0.33% hits; Small ubiquitin-related modifier 1 (Homo sapiens), P63165; SUMO1 binding to a labelled peptide, TR-FRET, 1 h; in the data active = inhibition above about 37%
DNMT1 interf DR – spectral interference with molecular beacon fluorescence, dose response, artefact control for DNMT1 inhibitor project, biochemical, fluorescent molecular beacon. IC50, µM. spectral interference counter-screen. shares compounds with DNMT1 inh. 200 tested, under 10 active. AID 602382, 2012; call rule not given here
DNMT1 inh conf – DNMT1 methyltransferase inhibitor retest, confirmation, biochemical, molecular beacon, fluorescence, single concentration. 2,300 compounds, 8% hits. inhibition, % at 10 µM. shares compounds with DNMT1 inh. DNMT1 molecular beacon HinP1I cleavage;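 active = average inhibition of at least 30% in the single-concentration confirmation test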
Beacon interf – counter-screen for DNMT1 inhibitors: spectral interference. shares compounds with DNMT1 inh. DNMT1 molecular beacon spectral interference counterscreen, fluorescence 485/520. activation (fluorescence interference), % at 10 µM. 2,300 compounds, 1% hits;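 active = activation of at least 30% at 10 µM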;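 note: DNMT1 catalytic domain with a HinP1I cleavage step and a FAM/dabcyl DNA beacon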
* hit, by the source's call.

For CN1C2C=CC(=O)C1C1C(=O)N(c3ccccc3)C(=O)C12 (configuration not stated) the results were STEP inh 0.0, LMPTP block -0.6, DNMT1 inh 3.2 and SUMO1 PPI mod 1.8.
`O=C(O)CSc1ncnc2sc(-c3ccccc3)cc12` gave STEP inh -2.8, LMPTP block -0.1, Scp1 inh -0.3, DNMT1 inh -0.6 and SUMO1 PPI mod -12.3.
O=C(/C=C/c1ccc(Br)o1)NCc1ccccc1 was read as STEP inh 2.4, LMPTP block 33.6, Scp1 inh -1.8, DNMT1 inh 74.4*, SUMO1 PPI mod 10.7, DNMT1 inh conf 9.2 and Beacon interf 4.0.
`CCOC(=O)C1=C(C)N=c2sc(=Cc3ccc(OCC(=O)O)cc3)c(=O)n2C1c1ccc(Cl)cc1` (configuration not stated) gave STEP inh 10.0, LMPTP block 75.9*, DNMT1 inh 91.8*, SUMO1 PPI mod 44.1*, DNMT1 interf DR >99, DNMT1 inh conf 98.8* and Beacon interf -4.8.
Screening CCCS(=O)(=O)N1CCCC(C(=O)Oc2ccc(OC)cc2)C1 (configuration not stated) returned STEP inh 0.1, LMPTP block 0.0, Scp1 inh -1.8, DNMT1 inh 82.7*, SUMO1 PPI mod -0.9, DNMT1 inh conf 0.2 and Beacon interf 1.8.
For COCCn1cnc2c1c(=O)[nH]c(=O)n2Cc1ccccc1 the results were STEP inh -1.7, LMPTP block -2.2, Scp1 inh -7.7, DNMT1 inh -0.4 and SUMO1 PPI mod -3.3.
Screening COc1cccc(NS(=O)(=O)c2ccc3c(c2)C2C=CCC2C(c2ccc(C(=O)O)cc2)N3)c1 (configuration not stated) returned STEP inh 6.4, LMPTP block 8.8, Scp1 inh 13.6, DNMT1 inh 89.7*, SUMO1 PPI mod 44.0*, DNMT1 interf DR >99, DNMT1 inh conf 28.0 and Beacon interf 1.9.
Screening Cc1ccc(NC(=O)N/C=C/c2ccco2)c(C)c1 returned STEP inh 2.4, LMPTP block 24.6, Scp1 inh 8.9, DNMT1 inh 28.7 and SUMO1 PPI mod -0.5.
Screening COc1ccc(-c2nc3cc(C)c(Br)c(C)n3c2CC(C)(C)C)cc1OC returned STEP inh 4.3, LMPTP block 3.9, DNMT1 inh -6.1 and SUMO1 PPI mod -0.2.
`CCN(CC)S(=O)(=O)c1ccc(S(=O)(=O)NCc2cccs2)cc1` gave STEP inh 0.0, LMPTP block 0.0, Scp1 inh 5.9, DNMT1 inh 0.7 and SUMO1 PPI mod -0.7.
O=S(=O)(c1ccc(Oc2ccc(F)c(Cl)c2)nc1)N1CCOCC1 was read as STEP inh -3.1, LMPTP block 1.5, Scp1 inh -3.5, DNMT1 inh -1.1 and SUMO1 PPI mod 5.1.
`Cc1ccccc1-c1cc2c(c3c1ccn3C)C1CCC2C1` (configuration not stated) gave STEP inh 1.5, LMPTP block 1.9, DNMT1 inh 11.1 and SUMO1 PPI mod -9.6.
For C=CCn1c(SCC(C)=O)nc2scc(-c3ccco3)c2c1=O the results were STEP inh 8.7, LMPTP block 25.0, Scp1 inh 18.8, DNMT1 inh 75.5*, SUMO1 PPI mod 24.3, DNMT1 inh conf 6.6 and Beacon interf 4.6.
Screening S=C(Nc1ccc(Cl)cc1)Nc1ccc2c(c1)OCCO2 returned STEP inh -1.8, LMPTP block 0.5, Scp1 inh 1.1, DNMT1 inh 72.1*, SUMO1 PPI mod 13.2, DNMT1 inh conf 2.2 and Beacon interf 3.0.
Screening O=C(c1cccc(-n2cccc2)c1)N1CCN(S(=O)(=O)c2ccccc2)CC1 returned STEP inh 13.3, LMPTP block 37.9, DNMT1 inh 96.8*, SUMO1 PPI mod 75.8*, DNMT1 inh conf 12.4 and Beacon interf 0.3.
`CCc1ccc(NC(=O)C2CCN(S(=O)(=O)c3c(C)noc3C)CC2)cc1` gave STEP inh -0.8, LMPTP block 1.5, Scp1 inh -10.3, DNMT1 inh 1.2 and SUMO1 PPI mod 0.4.
`CCOC(=O)c1[nH]c2c(c1C)C(=O)CC(c1ccco1)C2` (configuration not stated) gave STEP inh 0.1, LMPTP block 37.3, Scp1 inh 63.8*, DNMT1 inh 51.2*, SUMO1 PPI mod 13.2, DNMT1 inh conf 6.7 and Beacon interf 5.8.
Screening CCCN(CC(=O)Nc1ccccc1C)C(=O)c1ccc(=O)n(Cc2ccccc2)n1 returned STEP inh -2.4, LMPTP block -0.6, Scp1 inh -1.1, DNMT1 inh 1.0 and SUMO1 PPI mod -2.3.
For Cc1ccccc1OCC(=O)NCCCNC(=O)c1ccncc1 the results were STEP inh -0.7, LMPTP block -0.3, Scp1 inh -0.6, DNMT1 inh 77.5*, SUMO1 PPI mod -1.6, DNMT1 inh conf 1.5 and Beacon interf 3.8.
`Clc1ccc2c(N/N=C/c3ccc(Br)cc3)ccnc2c1` gave STEP inh 11.4, LMPTP block 5.2, Scp1 inh -2.7, DNMT1 inh 66.4*, SUMO1 PPI mod 1.0, DNMT1 inh conf 3.2 and Beacon interf 2.0.
O=C(CN(Cc1ccc(Br)cc1)S(=O)(=O)c1ccccc1)NCc1ccccn1 was read as STEP inh -0.8, LMPTP block -0.5, Scp1 inh 3.8, DNMT1 inh 86.8*, SUMO1 PPI mod -3.5, DNMT1 inh conf 4.5 and Beacon interf 5.0.
Screening Cc1cc(-c2nc3c4c5c(sc4[nH]c(=O)n3n2)CCC5)c(C)o1 returned STEP inh 1.5, LMPTP block 5.9, Scp1 inh 58.5*, DNMT1 inh 65.7*, SUMO1 PPI mod 16.4, DNMT1 inh conf 4.2 and Beacon interf 0.2.
`O=C(CCc1nc2ccccc2c(=O)[nH]1)Nc1nnc(SCc2ccccc2F)s1` gave STEP inh 2.4, LMPTP block 1.6, Scp1 inh -3.9, DNMT1 inh 77.1*, SUMO1 PPI mod 3.1, DNMT1 inh conf 3.3 and Beacon interf -0.5.
